Measurements collected from several papers.
Compare with care: the assays were run in different laboratories.
Target: Serine/threonine-protein kinase 26 (STK26, Homo sapiens, UniProt Q9P289)

CCN1CCN(Cc2ccc(C(=O)Nc3ccc(C)c(Oc4ccc5c(c4)CC(=O)N5)c3)cc2C(F)(F)F)CC1 — remaining binding (binding, competition with immobilised ligand; 1 µM): 100%
O=C(NCC1CCOCC1)c1n[nH]cc1NC(=O)c1c(F)cccc1F — remaining binding (binding, competition with immobilised ligand; 1 µM): 77%
COc1cnc(Nc2cccc(S(N)(=O)=O)c2)nc1N1CCN(c2ccccc2)CC1 — remaining binding (binding, competition with immobilised ligand; 1 µM): 78%
C[C@@H](c1ccc(-n2cnc3c(N)ncnc32)cc1)N1CCc2nn(C)c(Cc3ccccc3)c2C1=O — remaining binding (binding, competition with immobilised ligand; 0.1 µM): 88%
O=C(NCCCN1CCOCC1)c1ccc(Nc2ncc(Cl)c(-c3ccc(Cl)s3)n2)cc1 — remaining binding (binding, competition with immobilised ligand; 1 µM): 16%
CS(=O)(=O)N1CCCC(NC(=O)[C@H](CCC2CCCCC2)NC(=O)c2ccc(CNC(=O)c3cnc4ccccn34)cc2)C1 (some centres unmarked) — remaining binding (cell-free assay, competition with immobilised ligand; 0.1 µM): 100%
CNC(=O)[C@@H]1CC[C@@H](n2c(-c3ccc4cnccc4c3)nc3ccc(C(=O)NCc4cccc(C(N)=O)c4)cc32)C1 — remaining binding (binding, competition with immobilised ligand; 1 µM): 100%
O=C(c1ccc(Nc2nccc(-c3cc4ccccc4s3)n2)cc1)N1CCC(N2CCCC2)CC1 — remaining binding (binding, competition with immobilised ligand; 1 µM): 99%
CCC(=O)N[C@@H]1CC[C@H](C(=O)N(C)c2ccc(-c3nc4ccccc4o3)cc2)C1 — remaining binding (cell-free assay, competition with immobilised ligand; 1 µM): 77%
O=C(c1ccc(Nc2ncc(Cl)c(-c3ccc(Cl)s3)n2)cc1)N1CCC(N2CCCC2)CC1 — remaining binding (binding, competition with immobilised ligand; 1 µM): 30%
CC(=O)c1c(NS(C)(=O)=O)c2cc(-c3ccc(Cl)cc3)c(-c3ccc(Cl)cc3Cl)nc2n(C)c1=O — remaining binding (cell-free assay, competition with immobilised ligand; 1 µM): 84%
c1cncc(-c2cccc(Nc3nccc(NC4CCCCC4)n3)c2)c1 — remaining binding (binding, competition with immobilised ligand; 10 µM): 83%
CN1CCN(c2ccc(Nc3nccc(-c4ccccc4)n3)cc2C(F)(F)F)CC1 — remaining binding (binding; 10 µM): 81%
CN([C@@H]1CCc2c(CC(=O)O)c3cc(S(C)(=O)=O)ccc3n2C1)S(=O)(=O)c1ccc(F)cc1 — remaining binding (cell-free assay, competition with immobilised ligand; 1 µM): 77%
